Screens as filed in PubChem.
An excerpt weighted towards active compounds, which were near 2.2% of everything screened.
GalR3 antagonist: antagonists of human GalR3; O60755; HEK293 GalR3-CNG cAMP membrane potential fluorescence; galR3 body fused to GalR1 C-terminus; inhibition, % at 3 µM; 360,000 compounds, 0.44% hits; AID 651719;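 active means inhibition above the screen-wide average plus 3 SD, cut at about 13% in these data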;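 further: forskolin and galanin both at EC90 stimulate the cells; cAMP rise reported by CNG channel membrane potential dye signal; 0% = forskolin plus galanin with DMSO and 100% = forskolin alone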
Target sequence (O60755 1-299 limits assumed): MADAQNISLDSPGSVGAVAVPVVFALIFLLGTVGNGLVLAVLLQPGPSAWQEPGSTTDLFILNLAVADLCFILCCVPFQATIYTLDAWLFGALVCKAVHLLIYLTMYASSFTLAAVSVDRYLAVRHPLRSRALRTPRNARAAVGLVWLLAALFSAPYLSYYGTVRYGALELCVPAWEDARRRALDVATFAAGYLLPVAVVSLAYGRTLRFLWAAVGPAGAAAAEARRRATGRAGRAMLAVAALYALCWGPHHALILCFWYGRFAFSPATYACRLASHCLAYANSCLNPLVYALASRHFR
SMARCA2 activ: SMARCA2 function activation, primary screen. MG213 cells, MMTV-luciferase reporter, dexamethasone, overnight. activation, % at 9.1 µM. 370,000 compounds, 1% hits; in the data active means activation above about 7.8%;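 further: 0% = vehicle wells and 100% = reference activator wells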
NR2E3 ag-1: NR2E3 (human) agonism | Q9Y5X4 | GST-NR2E3/biotin-RetCOR TR-FRET, 1536-well | inhibition of corepressor binding, % at 4.78 µM | 320,000 compounds, 0.12% hits | AID 2300;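 active means percent inhibition above the cutoff of mean plus 3 SD of all tested compounds, set per screening campaign, cut at about 20% in these data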;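 further: 0% = DMSO wells and 100% = biotin wells as full block of FRET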
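System: GST-tagged NR2E3 plus biotinylated RetCOR corepressor; Buffer or medium: pH 7.5 Tris-based buffer; Probe or stimulus: RetCOR corepressor, biotinylated, 7 nM; Doses: compound at 4.8 µM, single dose; Schedule: 5 h incubation at 4 °C; Technique: time-resolved FRET; Evaluation: percent inhibition of TR-FRET ratio; Replication: one well per compound, singlicate testing.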
COUP-TFII inh: blocks human COUP-TFII nuclear receptor. HEK293T NGFI-A luciferase reporter, luminescence. inhibition, % at 8.6 µM. P24468. AID 686940. 370,000 compounds, 0.7% hits;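 active means inhibition above a per-plate cutoff, mean inhibition of test wells between control levels plus 3 SD, cut at about 38% in these data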;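 further: cells cotransfected with COUP-TFII expression vector driving the NGFI-A reporter; 0% = median of COUP-TF2 test wells and 100% = reporter-only cells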
Target sequence (P24468 whole entry, looked up): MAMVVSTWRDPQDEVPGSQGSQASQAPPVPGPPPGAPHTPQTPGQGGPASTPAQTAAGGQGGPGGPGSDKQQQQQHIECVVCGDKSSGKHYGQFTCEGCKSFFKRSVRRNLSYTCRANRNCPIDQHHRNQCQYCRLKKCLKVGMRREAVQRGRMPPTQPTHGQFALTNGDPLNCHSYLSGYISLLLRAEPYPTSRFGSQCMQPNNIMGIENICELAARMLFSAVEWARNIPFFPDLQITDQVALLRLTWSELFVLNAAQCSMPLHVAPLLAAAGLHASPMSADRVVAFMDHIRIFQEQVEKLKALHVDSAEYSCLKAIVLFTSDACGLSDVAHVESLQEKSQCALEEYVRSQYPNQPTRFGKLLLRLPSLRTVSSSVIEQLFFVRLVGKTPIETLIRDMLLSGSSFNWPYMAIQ
NR2E3 ag-2: activates human NR2E3 receptor. Q9Y5X4. 360,000 compounds, 0.35% hits. inhibition of corepressor binding, % at 3.98 µM. CHO-S Gal4-NCOR/VP16-NR2E3 two-hybrid, luciferase;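 active means inhibition above the mean of all tested compounds plus 3 SD, cut at about 70% in these data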;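 further: 0% = DMSO with NR2E3 transfected cells and 100% = cells lacking NR2E3 construct; higher means lower luciferase signal from less NR2E3 corepressor binding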
SMARCA2 act conf: confirmation of SMARCA2 (BRM) function activators; activation, % at 9.1 µM; 3,500 compounds, 30% hits; shares compounds with SMARCA2 activ; MG213 cells, MMTV-luciferase with dexamethasone, luminescence, overnight; MG213 cells expressing E1A, Rb sequestered; DMSO wells 0%, reference activator 100%;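 active means activation above its plate's cutoff, the mean activation of tested wells plus 3 SD, cut at about 7.9% in these data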
GAL4-VP16 Luc: activates GAL4-VP16 luciferase, flagging SMARCA2 activator hits; shares compounds with SMARCA2 activ; HEK293 GAL4-VP16 pG5luc reporter, luciferase luminescence; scaled: DMSO wells 0%, SAHA wells 100%; activation, % at 9.1 µM; 3,500 compounds, 41% hits;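 active means activation above the solvent-only control well mean plus 3 SD, averaged across control plates, cut at about 5.2% in these data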
* marks the source's active call; other numbers are inactive results.

C=CCOc1ccc2oc(=O)cc(C)c2c1 was read as GalR3 antagonist -8, SMARCA2 activ 10*, NR2E3 ag-1 2, COUP-TFII inh 17, NR2E3 ag-2 -28, SMARCA2 act conf -2 and GAL4-VP16 Luc 0.
Screening O=C1NC(Cc2ccccc2)c2nc3ccc(Cl)cc3c(=O)n2-c2cc3ccccc3cc21 (stereo not drawn) returned GalR3 antagonist -5, SMARCA2 activ -4, COUP-TFII inh -12 and NR2E3 ag-2 -12.
COc1cc(/C=C(\C#N)C(=O)Nc2ccccc2)ccc1OCCN1CCOCC1 was read as GalR3 antagonist 0, SMARCA2 activ 8.5*, NR2E3 ag-1 -1, COUP-TFII inh 0, NR2E3 ag-2 -12, SMARCA2 act conf 5 and GAL4-VP16 Luc 6.0*.
Screening Cc1cc(C(=O)Nc2nc3ccc(S(C)(=O)=O)cc3s2)c(C)o1 returned GalR3 antagonist -7, SMARCA2 activ 10*, NR2E3 ag-1 0, COUP-TFII inh -36, NR2E3 ag-2 -60, SMARCA2 act conf 4 and GAL4-VP16 Luc 5.8*.
Screening CCc1noc(C)c1C(=O)N1CCN(c2ccc([N+](=O)[O-])cc2)CC1 returned GalR3 antagonist 1, SMARCA2 activ -2, COUP-TFII inh -2 and NR2E3 ag-2 -11.
For O=C(COC(=O)C12CC3CC(CC(O)(C3)C1)C2)Nc1ccc(Br)cc1F the results were GalR3 antagonist -5, SMARCA2 activ 9.4*, NR2E3 ag-1 3, COUP-TFII inh -43, NR2E3 ag-2 -8, SMARCA2 act conf 4 and GAL4-VP16 Luc 8.2*.
Screening O=C(CNCc1ccccc1Cl)Nc1ccc2c(c1)OCCO2 returned GalR3 antagonist 2, SMARCA2 activ 13*, NR2E3 ag-1 -5, COUP-TFII inh -19, NR2E3 ag-2 -43, SMARCA2 act conf 13* and GAL4-VP16 Luc 6.9*.
Screening COC(=O)[C@]12C[C@H](CC(=O)N3CCSCC3)C(=O)N(Cc3cccc4ccccc34)C1=C[C@H](C1CCCC1)O[C@@H]2C returned SMARCA2 activ 0 and COUP-TFII inh 9.
Screening CNC(=O)c1ccsc1NC(=O)c1sc2ccccc2c1Cl returned GalR3 antagonist -3, SMARCA2 activ 11*, NR2E3 ag-1 -4, COUP-TFII inh -26, NR2E3 ag-2 -41, SMARCA2 act conf 12* and GAL4-VP16 Luc 7.5*.
`CN(C)S(=O)(=O)c1ccc(Cl)c(C(=O)NCC2CCCCC2)c1` gave GalR3 antagonist 2, SMARCA2 activ 0, NR2E3 ag-1 3, COUP-TFII inh -8 and NR2E3 ag-2 -18.
Screening O=C(O)c1ccccc1C(=O)Nc1cccc([N+](=O)[O-])c1 returned GalR3 antagonist -7, SMARCA2 activ -1, NR2E3 ag-1 1, COUP-TFII inh -13 and NR2E3 ag-2 -45.
Nc1ccc(Nc2nc(-c3ccncc3)cs2)cc1 was read as GalR3 antagonist -6, SMARCA2 activ 13*, NR2E3 ag-1 -7, COUP-TFII inh -15, NR2E3 ag-2 -68, SMARCA2 act conf 11* and GAL4-VP16 Luc 13*.
`O=C(CSc1nc2ccccc2[nH]1)NN=Cc1c(F)cccc1Cl` gave SMARCA2 activ 2 and COUP-TFII inh -2.
COC(=O)c1sc2nc(-c3ccco3)ccc2c1N was read as GalR3 antagonist 3, SMARCA2 activ 8.0*, NR2E3 ag-1 -1, COUP-TFII inh -19, NR2E3 ag-2 -152, SMARCA2 act conf 14* and GAL4-VP16 Luc 6.5*.
`O=C(Nc1ccc(Cl)cc1)Nc1ccc2c(c1)OCO2` gave GalR3 antagonist -2, SMARCA2 activ 9.0*, NR2E3 ag-1 1, COUP-TFII inh -42, NR2E3 ag-2 -132, SMARCA2 act conf 3 and GAL4-VP16 Luc 11*.
For C#CCNC(=O)C[C@H]1C[C@@]2(C(=O)OC)C(=C[C@H](COCc3ccccc3)O[C@@H]2C)N(Cc2cccc3ccccc23)C1=O the results were SMARCA2 activ -4 and COUP-TFII inh -1.
CC(C)CN1C(=O)[C@]2(CC(=O)N(C)C2c2ccccc2)c2cc(-n3cc(CCc4ccccc4)nn3)ccc21 (stereo partly drawn) was read as SMARCA2 activ -3 and COUP-TFII inh -14.
Screening Cc1ccc(S(=O)(=O)N2[C@@H](c3ccc(Br)cc3)C(C(=O)O)=CC[C@H]2c2ccc(C(C)C)cc2)cc1 returned GalR3 antagonist -4, SMARCA2 activ 3, COUP-TFII inh -1 and NR2E3 ag-2 -11.
For O=c1c2ccccc2nnn1CCc1ccccc1 the results were GalR3 antagonist -5, SMARCA2 activ 10*, COUP-TFII inh -22, NR2E3 ag-2 -128, SMARCA2 act conf 11* and GAL4-VP16 Luc 10*.
C#CCN(C[C@@H]1[C@@H](OC(=O)NCCCCCC)[C@@H](OC(=O)NCCCCCC)Cn2c(=O)ccc(=O)n21)S(=O)(=O)c1ccc(C)cc1 was read as GalR3 antagonist -7, SMARCA2 activ -5, COUP-TFII inh 29 and NR2E3 ag-2 6.
Screening Fc1ccccc1/C=N/Nc1ncnc2nc[nH]c12 returned GalR3 antagonist -1, SMARCA2 activ 9.6*, NR2E3 ag-1 1, COUP-TFII inh -57, NR2E3 ag-2 -56, SMARCA2 act conf 17* and GAL4-VP16 Luc 5.8*.
CCOc1ccc(OCc2ccc(C(=O)O)o2)cc1 was read as GalR3 antagonist -2, SMARCA2 activ 6, NR2E3 ag-1 2, COUP-TFII inh -28 and NR2E3 ag-2 -137.
COCc1cc(=O)n2[nH]c(-c3ccc(C)cc3)cc2n1 was read as GalR3 antagonist -2, SMARCA2 activ 10*, NR2E3 ag-1 3, COUP-TFII inh -2, NR2E3 ag-2 -120, SMARCA2 act conf 8.9* and GAL4-VP16 Luc 5.
Cn1c(-c2ccc(C#N)cc2)c(C#Cc2ccccc2)c2ccccc21 was read as GalR3 antagonist 2, SMARCA2 activ -3, COUP-TFII inh -13 and NR2E3 ag-2 -41.
For O=C1Cc2c([nH]c3ccc(Br)cc23)-c2ccccc2N1 the results were GalR3 antagonist -3, SMARCA2 activ 9.2*, COUP-TFII inh 4, NR2E3 ag-2 8, SMARCA2 act conf 19* and GAL4-VP16 Luc 2.
For CCOc1ccc(-n2c(SCC(=O)Nc3ccc(S(=O)(=O)Nc4cc(C)nc(C)n4)cc3)nnc2-c2ccc(OC)cc2)cc1 the results were SMARCA2 activ -7 and COUP-TFII inh -4.
`Cn1nnnc1Sc1ncnc2scc(-c3cccc(C(F)(F)F)c3)c12` gave GalR3 antagonist -2, SMARCA2 activ -2, COUP-TFII inh -15 and NR2E3 ag-2 42.
For CCN(CC)S(=O)(=O)c1ccc(NC(=O)c2ccccn2)cc1 the results were GalR3 antagonist -4, SMARCA2 activ 9.8*, NR2E3 ag-1 -1, COUP-TFII inh -26, NR2E3 ag-2 -62, SMARCA2 act conf 6 and GAL4-VP16 Luc 8.5*.
